Test results taken from ChEMBL document CHEMBL2429791, “Preparation of asymmetric urea derivatives that target prostate-specific membrane antigen for SPECT imaging” (J Med Chem, 2013).
pKd: −log10 of the molar value.

Legend:
Lung = test: Biodistribution in lung of C.B.-17/Icr +/+ Jcl mouse xenografted with human LNCAP and PC3 cells at 25.9 MBq, iv after 1 hr; assay type: ADME, organism-based; details: in vivo
Method in brief: (§1)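 Radioiodinated (¹²⁵I) tracer given by tail-vein injection to mice bearing LNCaP (left shoulder) and PC-3 (right shoulder) xenografts, 22–24 g, grown to about 5–10 mm. Groups of n=4 were decapitated at 2 min, 30 min, 1 h, 3 h or 6 h. Tissues were weighed and counted, and uptake was expressed as %ID/g (mean ± SD).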

Kidney = test: Biodistribution in kidney of C.B.-17/Icr […] Jcl mouse xenografted with human LNCAP and PC3 cells at 25.9 MBq, iv after 1 hr; assay type: ADME, organism-based; details: in vivo
Method in brief: (§2)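 ¹²⁵I-labelled tracer given iv by tail vein to mice (22–24 g) bearing LNCaP (left shoulder) and PC-3 (right shoulder) xenografts of about 5–10 mm, grown from 1–5 × 10⁶ cells in 1:1 Matrigel. n=4 per time point; decapitated at 2 min, 30 min, 1, 3, 6 h. Tissues weighed and counted; uptake as %ID/g, mean ± SD.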

Blood [1] = test: Biodistribution in blood of C.B.-17/Icr scid/scid Jcl mouse xenografted with human LNCAP and PC3 cells at 25.9 MBq, iv after 30 mins; assay type: ADME, organism-based; details: in vivo, 0.5 h
Spleen [2] = test: Biodistribution in spleen of C.B.-17/Icr +/+ Jcl mouse xenografted with human LNCAP and PC3 cells at 25.9 MBq, iv after 6 hrs; assay type: ADME, organism-based; details: in vivo; method in brief: as §1
Stomach [3] = test: Biodistribution in stomach of C.B.-17/Icr +/+ Jcl mouse xenografted with human LNCAP and PC3 cells at 25.9 MBq, iv after 1 hr; assay type: ADME, organism-based; details: in vivo; method in brief: as §1
Nucleic Acid [4] = test: Ratio of drug level in human LNCAP cells to human PC3 cells xenografted in C.B.-17/Icr […] Jcl mouse at 25.9 MBq, iv after 1 hr; assay type: ADME, organism-based; details: in vivo
LNCaP = test: Biodistribution in LNCAP cells in C.B.-17/Icr +/+ Jcl mouse xenografted with human LNCAP and PC3 cells at 25.9 MBq, iv after 2 mins; assay type: ADME, organism-based; details: in vivo; method in brief: as §2
Stomach [5] = test: Biodistribution in stomach of C.B.-17/Icr +/+ Jcl mouse xenografted with human LNCAP and PC3 cells at 25.9 MBq, iv after 6 hrs; assay type: ADME, organism-based; details: in vivo; method in brief: as §1
[6] = Ratio of drug level in human LNCAP cells xenografted in C.B.-17/Icr +/+ Jcl mouse to blood of C.B.-17/Icr +/+ Jcl mouse xenografted with human LNCAP and PC3 cells at 25.9 MBq, iv after 6 hrs; assay type: ADME, organism-based; details: LNCAP tumour xenograft relative to blood
Method in brief: (§3)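 Tumor-to-blood and tumor-to-muscle ratios were calculated from %ID/g values in ¹²⁵I-tracer biodistribution in LNCaP/PC-3 xenografted mice. Tail-vein dosing, n=4 per time point, sacrifice at 2 min, 30 min, 1, 3 or 6 h.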

Spleen [7] = test: Biodistribution in spleen of C.B.-17/Icr +/+ Jcl mouse xenografted with human LNCAP and PC3 cells at 25.9 MBq, iv after 30 mins; assay type: ADME, organism-based; details: in vivo, 0.5 h; method in brief: as §1
Intestine [8] = test: Biodistribution in intestine of C.B.-17/Icr +/+ Jcl mouse xenografted with human LNCAP and PC3 cells at 25.9 MBq, iv after 30 mins; assay type: ADME, organism-based; details: in vivo, 0.5 h; method in brief: as §2
Liver [9] = test: Biodistribution in liver of C.B.-17/Icr […] Jcl mouse xenografted with human LNCAP and PC3 cells at 25.9 MBq, iv after 30 mins; assay type: ADME, organism-based; details: in vivo, 0.5 h; method in brief: as §2
[10] = Ratio of drug level in human PC3 cells xenografted in C.B.-17/Icr +/+ Jcl mouse to blood of C.B.-17/Icr +/+ Jcl mouse xenografted with human LNCAP and PC3 cells at 25.9 MBq, iv after 6 hrs; assay type: ADME, organism-based; details: PC3 tumour xenograft relative to blood
Method in brief: (§4)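 Mice (22–24 g) carried PC-3 (right shoulder) and LNCaP (left shoulder) tumors, raised by injecting 1–5 × 10⁶ cells in 1:1 PBS/Matrigel and used at about 5–10 mm diameter. [¹²⁵I]-tracer was given via the tail vein, n=4 per time point, and mice were decapitated at 2 min, 30 min, 1, 3 or 6 h. Tissues were weighed and γ-counted as %ID/g. Tumor/blood and tumor/muscle ratios were taken from %ID/g, mean ± SD.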

[11] = Ratio of drug level in human PC3 cells xenografted in C.B.-17/Icr +/+ Jcl mouse to blood of C.B.-17/Icr +/+ Jcl mouse xenografted with human LNCAP and PC3 cells at 25.9 MBq, iv after 1 hr; assay type: ADME, organism-based; details: PC3 tumour xenograft relative to blood; method in brief: as §4
Intestine [12] = test: Biodistribution in intestine of C.B.-17/Icr +/+ Jcl mouse xenografted with human LNCAP and PC3 cells at 25.9 MBq, iv after 1 hr; assay type: ADME, organism-based; details: in vivo; method in brief: as §2
Intestine [13] = test: Biodistribution in intestine of C.B.-17/Icr +/+ Jcl mouse xenografted with human LNCAP and PC3 cells at 25.9 MBq, iv after 2 mins; assay type: ADME, organism-based; details: in vivo; method in brief: as §2
PC-3 [14] = test: Biodistribution in PC3 cells in C.B.-17/Icr +/+ Jcl mouse xenografted with human LNCAP and PC3 cells at 25.9 MBq, iv after 2 mins; assay type: ADME, organism-based; details: in vivo; method in brief: as §2
Heart = test: Biodistribution in heart of C.B.-17/Icr +/+ Jcl mouse xenografted with human LNCAP and PC3 cells at 25.9 MBq, iv after 6 hrs; assay type: ADME, organism-based; details: in vivo; method in brief: as §2
Muscle tissue = test: Biodistribution in muscle of C.B.-17/Icr +/+ Jcl mouse xenografted with human LNCAP and PC3 cells at 25.9 MBq, iv after 2 mins; assay type: ADME, organism-based; details: in vivo; method in brief: as §1
Blood [15] = test: Biodistribution in blood of C.B.-17/Icr +/+ Jcl mouse xenografted with human LNCAP and PC3 cells at 25.9 MBq, iv after 6 hrs; assay type: ADME, organism-based; details: in vivo; method in brief: as §2
Thyroid gland = test: Biodistribution in thyroid of C.B.-17/Icr +/+ Jcl mouse xenografted with human LNCAP and PC3 cells at 25.9 MBq, iv after 3 hrs; assay type: ADME, organism-based; details: in vivo; method in brief: as §1
Liver [16] = test: Biodistribution in liver of C.B.-17/Icr […] Jcl mouse xenografted with human LNCAP and PC3 cells at 25.9 MBq, iv after 3 hrs; assay type: ADME, organism-based; details: in vivo; method in brief: as §2
PC-3 [17] = test: Biodistribution in PC3 cells in C.B.-17/Icr +/+ Jcl mouse xenografted with human LNCAP and PC3 cells at 25.9 MBq, iv after 3 hrs; assay type: ADME, organism-based; details: in vivo; method in brief: as §2
[18] = biological target: Glutamate carboxypeptidase 2 (Homo sapiens, UniProt Q04609); test: Binding affinity to PSMA in human LNCaP cells after 1 hr by gamma counting; assay type: cell-based
Method in brief: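 LNCaP cells plated at 4 × 10⁵ cells/well and grown 48 h (37 °C/5% CO₂), then washed with RPMI 1640 containing 0.5% BSA. Saturation binding used ¹²⁵I-labelled ligand (specific activity 81.4 kBq/nmol), 1 h at 37 °C; nonspecific binding measured with 100 µM non-radioactive iodinated compound. Cells washed, lysed in 0.2 N NaOH, gamma-counted; Kd from Scatchard plots.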

Nucleic Acid [19] = test: Ratio of drug level in human LNCAP cells xenografted in C.B.-17/Icr +/+ Jcl mouse to muscle of C.B.-17/Icr +/+ Jcl mouse xenografted with human LNCAP and PC3 cells at 25.9 MBq, iv after 30 mins; assay type: ADME, organism-based; details: in vivo, 0.5 h; method in brief: as §3
[20] = Distribution coefficient, log D of the compound; assay type: physicochemical; details: octanol/water

Sequence of Glutamate carboxypeptidase 2 (Q04609 whole entry): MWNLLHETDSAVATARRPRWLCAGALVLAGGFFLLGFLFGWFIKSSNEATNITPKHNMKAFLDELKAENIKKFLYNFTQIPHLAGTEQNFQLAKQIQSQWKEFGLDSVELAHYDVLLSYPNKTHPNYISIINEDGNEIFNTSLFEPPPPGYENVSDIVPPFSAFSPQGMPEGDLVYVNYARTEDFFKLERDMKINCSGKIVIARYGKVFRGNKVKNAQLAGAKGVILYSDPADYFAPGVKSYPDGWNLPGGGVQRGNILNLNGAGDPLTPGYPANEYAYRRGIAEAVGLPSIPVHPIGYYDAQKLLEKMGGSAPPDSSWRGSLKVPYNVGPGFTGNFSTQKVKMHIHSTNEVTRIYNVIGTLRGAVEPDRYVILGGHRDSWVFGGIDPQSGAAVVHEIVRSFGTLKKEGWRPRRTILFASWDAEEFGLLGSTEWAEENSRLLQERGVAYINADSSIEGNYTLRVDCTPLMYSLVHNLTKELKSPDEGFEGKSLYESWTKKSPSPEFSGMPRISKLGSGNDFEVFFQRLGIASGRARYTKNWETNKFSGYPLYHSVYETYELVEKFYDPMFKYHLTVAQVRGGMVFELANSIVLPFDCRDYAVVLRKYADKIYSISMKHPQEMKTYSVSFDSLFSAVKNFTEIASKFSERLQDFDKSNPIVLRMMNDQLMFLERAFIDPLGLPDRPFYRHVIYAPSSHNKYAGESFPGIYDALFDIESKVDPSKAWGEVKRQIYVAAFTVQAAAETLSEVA

O=C(O)CC[C@H](NC(=O)N[C@@H](CSC1CC(=O)N(CCCC[C@H](NC(=O)CNC(=O)c2cccc([125I])c2)C(=O)O)C1=O)C(=O)O)C(=O)O (stereo partly specified)
Drug uptake (Lung): 2.5 % ID/g
Drug uptake (Kidney): 92.8 % ID/g
Drug uptake (Blood [1]): 1.5 % ID/g
Drug uptake (Spleen [2]): 9.7 % ID/g
Drug uptake (Stomach [3]): 1 %ID
Ratio (Nucleic Acid [4]): 9.6
Drug uptake (LNCaP): 4.2 % ID/g
Drug uptake (Stomach [5]): 0.7 %ID
Kp at 6 h [6]: 13.3
Drug uptake (Spleen [7]): 43.3 % ID/g
Drug uptake (Intestine [8]): 11.2 % ID/g
Drug uptake (Liver [9]): 13.7 % ID/g
Kp at 6 h [10]: 0.4
Kp at 1 h [11]: 0.7
Drug uptake (Intestine [12]): 16.5 % ID/g
Drug uptake (Intestine [13]): 3.6 % ID/g
Drug uptake (PC-3 [14]): 2.7 % ID/g
Drug uptake (Heart): 0.4 % ID/g
Drug uptake (Muscle tissue): 1.4 % ID/g
Drug uptake (Blood [15]): 0.5 % ID/g
Drug uptake (Thyroid gland): 0.01 %ID
Drug uptake (Liver [16]): 9 % ID/g
Drug uptake (PC-3 [17]): 0.3 % ID/g
pKd [18]: 8.11
Ratio (Nucleic Acid [19]): 11.1
logD [20]: -1.97
